Active and inactive are the calls of the source. The calls are words filed in the database; no cut-off is given here.
Experiments:
[1] = target: T1, Cytosolic phospholipase A2 (Homo sapiens) (UniProt P47712); experiment: Inhibition of cPLA2alpha-mediated [3H]-arachidonic acid release in Ca2+ ionophore A23187-stimulated human neutrophils at 10 uM preincubated for 15 mins followed by Ca2+ ionophore A23187 stimulation measured after 5 mins by scintillation counting method
T1 sequence (whole entry): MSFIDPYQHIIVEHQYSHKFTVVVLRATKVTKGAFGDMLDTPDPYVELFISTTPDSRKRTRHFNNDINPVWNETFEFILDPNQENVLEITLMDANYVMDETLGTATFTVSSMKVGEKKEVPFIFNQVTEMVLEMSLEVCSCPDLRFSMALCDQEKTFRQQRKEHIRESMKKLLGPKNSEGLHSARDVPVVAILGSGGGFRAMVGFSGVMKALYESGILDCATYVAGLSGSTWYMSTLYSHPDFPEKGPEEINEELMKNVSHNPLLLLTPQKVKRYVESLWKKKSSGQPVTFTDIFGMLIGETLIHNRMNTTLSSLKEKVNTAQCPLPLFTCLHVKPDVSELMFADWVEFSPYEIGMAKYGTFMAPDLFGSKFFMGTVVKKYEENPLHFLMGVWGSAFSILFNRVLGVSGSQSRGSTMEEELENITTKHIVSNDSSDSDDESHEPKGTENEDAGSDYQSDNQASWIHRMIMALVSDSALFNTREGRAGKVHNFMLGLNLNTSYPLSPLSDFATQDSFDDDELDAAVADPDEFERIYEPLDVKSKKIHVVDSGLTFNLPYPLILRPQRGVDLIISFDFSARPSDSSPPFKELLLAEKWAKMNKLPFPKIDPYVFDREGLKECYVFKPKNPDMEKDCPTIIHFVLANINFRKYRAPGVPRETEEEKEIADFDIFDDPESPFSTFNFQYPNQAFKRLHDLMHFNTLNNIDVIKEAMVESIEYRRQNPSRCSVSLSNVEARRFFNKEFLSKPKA
Summary of the method: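 Neutrophils (1 × 10^7) labelled with 5 nM [3H]-AA for 120 min at 37 °C, washed with fatty-acid-free BSA buffer, pre-incubated 15 min at 37 °C with compound or 0.1% DMSO, then stimulated with 2.5 µM A23187 for 5 min. Released [3H]-AA in supernatant counted by liquid scintillation; n=3-4.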

[2] = target: T2, Polyunsaturated fatty acid 5-lipoxygenase (Homo sapiens) (UniProt P09917); experiment: Inhibition of 5-LO in human M1 macrophages derived from LPS/IFNgamma-polarized human monocyte derived macrophages assessed as effect on 5-HEPE level at 3 uM preincubated for 15 mins followed by Escherichia coli (O6:K2:H1) challenge for 90 mins by LC-MS/MS analysis; design: scale not given: the % may be the effect or the level left
T2 sequence (whole entry): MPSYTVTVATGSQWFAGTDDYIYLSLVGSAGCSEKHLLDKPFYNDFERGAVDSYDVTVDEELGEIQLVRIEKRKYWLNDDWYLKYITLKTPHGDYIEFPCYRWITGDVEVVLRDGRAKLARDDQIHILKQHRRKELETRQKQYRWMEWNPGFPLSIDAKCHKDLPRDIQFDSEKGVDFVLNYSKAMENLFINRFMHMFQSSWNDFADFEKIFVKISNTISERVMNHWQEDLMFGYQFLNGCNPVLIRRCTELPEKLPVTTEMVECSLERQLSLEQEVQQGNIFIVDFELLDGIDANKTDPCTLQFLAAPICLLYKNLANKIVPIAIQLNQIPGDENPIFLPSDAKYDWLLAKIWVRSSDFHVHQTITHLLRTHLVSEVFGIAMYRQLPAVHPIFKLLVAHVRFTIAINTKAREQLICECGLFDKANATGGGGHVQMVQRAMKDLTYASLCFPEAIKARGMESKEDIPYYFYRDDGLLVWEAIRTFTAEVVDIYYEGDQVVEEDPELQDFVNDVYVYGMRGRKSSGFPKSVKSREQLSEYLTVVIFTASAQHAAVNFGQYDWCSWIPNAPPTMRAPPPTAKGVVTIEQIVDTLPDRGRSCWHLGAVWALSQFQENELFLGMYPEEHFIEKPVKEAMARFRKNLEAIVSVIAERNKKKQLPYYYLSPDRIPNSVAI
Summary of the method: (§1)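 Monocytes differentiated 6 days with GM-CSF (20 ng/ml) in RPMI/10% FCS, then polarized 48 h with LPS 100 ng/ml plus IFN-γ 20 ng/ml (M1). Cells (2 × 10^6) in PBS with 1 mM CaCl2 pre-incubated 15 min at 37 °C with 3 µM compound or 0.1% DMSO, then E. coli O6:K2:H1 (1:50) for 90 min. Methanol with deuterated standards added; SPE; UPLC-MS/MS; expressed as % of vehicle.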

[3] = target: T2, Polyunsaturated fatty acid 5-lipoxygenase (Homo sapiens); experiment: Inhibition of 5-LO in human M1 macrophages derived from LPS/IFNgamma-polarized human monocyte derived macrophages assessed as effect on t-LTB4 level at 3 uM preincubated for 15 mins followed by Escherichia coli (O6:K2:H1) challenge for 90 mins by LC-MS/MS analysis; design: scale not given: the % may be the effect or the level left; summary of the method: as §1
[4] = target: T2, Polyunsaturated fatty acid 5-lipoxygenase (Homo sapiens); experiment: Inhibition of 5-LO in human M1 macrophages derived from LPS/IFNgamma-polarized human monocyte derived macrophages assessed as effect on LTB4 level at 3 uM preincubated for 15 mins followed by Escherichia coli (O6:K2:H1) challenge for 90 mins by LC-MS/MS analysis; design: scale not given: the % may be the effect or the level left; summary of the method: as §1
[5] = target: T3, Prostaglandin E synthase (Homo sapiens) (UniProt O14684); experiment: Inhibition of mPGES-1 in LPS/IFNgamma-differentiated human M1 macrophages assessed as effect on PGE2 level at 3 uM preincubated for 15 mins followed by Escherichia coli (O6:K2:H1) challenge for 90 mins by LC-MS/MS analysis; design: scale not given: the % may be the effect or the level left; summary of the method: as §1
T3 sequence (whole entry): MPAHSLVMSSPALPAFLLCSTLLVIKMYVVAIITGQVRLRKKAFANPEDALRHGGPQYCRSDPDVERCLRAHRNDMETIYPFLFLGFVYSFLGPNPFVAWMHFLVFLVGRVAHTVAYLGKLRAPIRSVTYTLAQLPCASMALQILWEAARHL

Macrophage cell line [6] = experiment: Modulation of 4-HDHA level in human M2 macrophages derived from IL4-polarized human monocyte derived macrophages at 3 uM preincubated for 15 mins followed by Escherichia coli (O6:K2:H1) challenge for 90 mins by LC-MS/MS analysis; format: functional
Summary of the method: (§2)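 Monocytes differentiated 6 days with M-CSF (20 ng/ml), then polarized 48 h with IL-4 20 ng/ml (M2). Cells (2 × 10^6) in PBS/1 mM CaCl2 pre-incubated 15 min at 37 °C with 3 µM compound or 0.1% DMSO, then challenged with E. coli O6:K2:H1 (1:50) for 90 min. Lipid mediators extracted by SPE with deuterated internal standards and quantified by UPLC-MS/MS as % of vehicle.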

Cyclooxygenase = Cyclooxygenase (Homo sapiens, UniProt P35354+P23219); experiment: Modulation of COX1/2-mediated TXB2 level in human M1 macrophages derived from LPS/IFNgamma-polarized human monocyte derived macrophages at 3 uM preincubated for 15 mins followed by Escherichia coli (O6:K2:H1) challenge for 90 mins by LC-MS/MS analysis; format: protein assay; details: 1.5 h; summary of the method: as §1
Macrophage cell line [7] = experiment: Modulation of 18-HEPE level in human M2 macrophages derived from IL4-polarized human monocyte derived macrophages at 3 uM preincubated for 15 mins followed by Escherichia coli (O6:K2:H1) challenge for 90 mins by LC-MS/MS analysis; format: functional; summary of the method: as §2

inhibition [1]: inactive
Activity [2]: 23%
Activity [3]: 17%
Activity [4]: 11%
Activity [5]: 72%
Activity (Cyclooxygenase): 92%
Structure (SMILES): O=C(O)c1ccc(N(Cc2cccc(OCc3ccccc3)c2)S(=O)(=O)c2ccc(-c3ccccc3)cc2)cc1
Activity (Macrophage cell line [6]): 86%
Activity (Macrophage cell line [7]): 86%
